# Results reported in ChEMBL document CHEMBL1687824, “Overexpression of patA and patB, which encode ABC transporters, is associated with fluoroquinolone resistance in clinical isolates of Streptococcus pneumoniae” (2011).
# Legend:
# Streptococcus pneumoniae [1] = assay: Antibacterial activity against Streptococcus pneumoniae M307 overexpressing patA, patB and inactivated patB with single mutation by standardized agar doubling dilution method in presence of 50 uM sodium orthovanadate efflux pump inhibitor; type: functional
# Procedure, shortened: (§1)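 MICs determined by BSAC standardized agar doubling dilution. Strains were grown in brain heart infusion broth for 24 h at 37°C in 5% CO2. Inhibitor arms had reserpine at 20 μg/ml or sodium orthovanadate at 50 μM in the agar. Mutants were made by transforming magellan2 insertion amplimers into clinical isolates and selecting on spectinomycin 100 mg/liter, with a no-DNA spontaneous-mutation control.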
# Streptococcus pneumoniae [2] = assay: Antibacterial activity against Streptococcus pneumoniae M300 overexpressing patA, patB and inactivated patA with single mutation by standardized agar doubling dilution method in presence of 20 ug/ml reserpine efflux pump inhibitor; type: functional; procedure, shortened: as §1
# Streptococcus pneumoniae [3] = assay: Antibacterial activity against fluoroquinolone, dye-resistant Streptococcus pneumoniae M74 overexpressing patA, patB by standardized agar doubling dilution method; type: functional
# Procedure, shortened: (§2)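 MIC by agar doubling dilution following BSAC guidelines. Strains grown in brain heart infusion broth 24 h at 37°C in 5% CO2. Where an efflux pump inhibitor applies, MIC redetermined with reserpine at 20 μg/ml or sodium orthovanadate at 50 μM. Synergy taken as a fall in MIC of ≥2 dilutions with inhibitor present. Dye resistance defined relative to R6 (both dyes ≥2 dilutions higher).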
# Streptococcus pneumoniae [4] = assay: Antibacterial activity against fluoroquinolone, dye-resistant Streptococcus pneumoniae M74 overexpressing patA, patB by standardized agar doubling dilution method in presence of 20 ug/ml reserpine efflux pump inhibitor; type: functional; procedure, shortened: as §2
# Streptococcus pneumoniae [5] = assay: Antibacterial activity against fluoroquinolone-resistant Streptococcus pneumoniae M79 FQ-R overexpressing patA, patB by standardized agar doubling dilution method; type: functional
# Procedure, shortened: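 Clinical S. pneumoniae isolates grown in BHI broth 24 h at 37°C in 5% CO2. MICs by agar doubling dilution per BSAC guidelines, alone or with efflux inhibitor reserpine (20 μg/ml) or sodium orthovanadate (50 μM). Synergy defined as ≥2-dilution MIC reduction in presence of inhibitor.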
# Streptococcus pneumoniae [6] = assay: Antibacterial activity against Streptococcus pneumoniae M45B overexpressing patA, patB and inactivated patB with single mutation by standardized agar doubling dilution method; type: functional
# Procedure, shortened: (§3)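 MICs were determined by agar doubling dilution following BSAC guidelines, with no efflux inhibitor. Strains were grown in brain heart infusion broth for 24 h at 37°C in 5% CO2. Species identity was confirmed by Gram stain, optochin sensitivity and capsule test. Control strain R6 was tested alongside.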
# Streptococcus pneumoniae [7] = assay: Antibacterial activity against fluoroquinolone, dye-resistant Streptococcus pneumoniae M42 overexpressing patA, patB by standardized agar doubling dilution method in presence of 50 uM sodium orthovanadate efflux pump inhibitor; type: functional; procedure, shortened: as §2
# Streptococcus pneumoniae [8] = assay: Antibacterial activity against Streptococcus pneumoniae M308 overexpressing patA, patB and inactivated patB with single mutation by standardized agar doubling dilution method in presence of 20 ug/ml reserpine efflux pump inhibitor; type: functional; procedure, shortened: as §1
# Streptococcus pneumoniae [9] = assay: Antibacterial activity against Streptococcus pneumoniae M50B overexpressing patA, patB and inactivated patB with single mutation by standardized agar doubling dilution method; type: functional; procedure, shortened: as §3
# Streptococcus pneumoniae [10] = assay: Antibacterial activity against fluoroquinolone, dye-resistant Streptococcus pneumoniae M297 overexpressing patA, patB by standardized agar doubling dilution method in presence of 20 ug/ml reserpine efflux pump inhibitor; type: functional; procedure, shortened: as §2
# Streptococcus pneumoniae [11] = assay: Antibacterial activity against Streptococcus pneumoniae M45A overexpressing patA, patB and inactivated patA with single mutation by standardized agar doubling dilution method in presence of 20 ug/ml reserpine efflux pump inhibitor; type: functional
# Procedure, shortened: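 MICs were determined by BSAC agar doubling dilution in the presence of reserpine at 20 μg/ml. Strains were grown in BHI broth for 24 h at 37°C in 5% CO2, with R6 as control. Synergy was defined as an MIC drop of ≥2 dilutions with the inhibitor.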
# Streptococcus pneumoniae [12] = assay: Antibacterial activity against Streptococcus pneumoniae M311 overexpressing patA, patB and inactivated patA with single mutation by standardized agar doubling dilution method in presence of 20 ug/ml reserpine efflux pump inhibitor; type: functional; procedure, shortened: as §1
# Streptococcus pneumoniae [13] = assay: Antibacterial activity against Streptococcus pneumoniae M301 overexpressing patA, patB and inactivated patA with single mutation by standardized agar doubling dilution method; type: functional; procedure, shortened: as §1
# Streptococcus pneumoniae [14] = assay: Antibacterial activity against Streptococcus pneumoniae M318 overexpressing patA, patB and inactivated patA with single mutation by standardized agar doubling dilution method in presence of 50 uM sodium orthovanadate efflux pump inhibitor; type: functional
# Procedure, shortened: (§4)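 MICs were determined by BSAC agar doubling dilution in the presence of sodium orthovanadate at 50 μM. Cultures were grown in BHI broth for 24 h at 37°C in 5% CO2, with R6 as control. Synergy was defined as an MIC reduction of ≥2 dilutions with the inhibitor present.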
# Streptococcus pneumoniae [15] = assay: Antibacterial activity against Streptococcus pneumoniae M45B overexpressing patA, patB and inactivated patB with single mutation by standardized agar doubling dilution method in presence of 50 uM sodium orthovanadate efflux pump inhibitor; type: functional; procedure, shortened: as §4
# Streptococcus pneumoniae [16] = assay: Antibacterial activity against Streptococcus pneumoniae M86A overexpressing patA, patB and inactivated patA with single mutation by standardized agar doubling dilution method; type: functional; procedure, shortened: as §3
# Streptococcus pneumoniae [17] = assay: Antibacterial activity against Streptococcus pneumoniae M300 overexpressing patA, patB and inactivated patA with single mutation by standardized agar doubling dilution method in presence of 50 uM sodium orthovanadate efflux pump inhibitor; type: functional; procedure, shortened: as §1
# Streptococcus pneumoniae [18] = assay: Antibacterial activity against Streptococcus pneumoniae M86B overexpressing patA, patB and inactivated patB with single mutation by standardized agar doubling dilution method; type: functional; procedure, shortened: as §3
# Streptococcus pneumoniae [19] = assay: Antibacterial activity against Streptococcus pneumoniae M310 overexpressing patA, patB and inactivated patB with single mutation by standardized agar doubling dilution method in presence of 20 ug/ml reserpine efflux pump inhibitor; type: functional; procedure, shortened: as §1
# Streptococcus pneumoniae [20] = assay: Antibacterial activity against Streptococcus pneumoniae M311 overexpressing patA, patB and inactivated patA with single mutation by standardized agar doubling dilution method; type: functional; procedure, shortened: as §1
# Streptococcus pneumoniae [21] = assay: Antibacterial activity against Streptococcus pneumoniae M298 overexpressing patA, patB and inactivated patA with single mutation by standardized agar doubling dilution method
# Streptococcus pneumoniae [22] = assay: Antibacterial activity against fluoroquinolone, dye-resistant Streptococcus pneumoniae by standardized agar doubling dilution method; type: functional; procedure, shortened: as §2
# Streptococcus pneumoniae [23] = assay: Antibacterial activity against Streptococcus pneumoniae M302 overexpressing patA, patB and inactivated patA with single mutation by standardized agar doubling dilution method; type: functional; procedure, shortened: as §1
# Streptococcus pneumoniae [24] = assay: Antibacterial activity against dye-resistant Streptococcus pneumoniae by standardized agar doubling dilution method in presence of 50 uM sodium orthovanadate efflux pump inhibitor; type: functional; procedure, shortened: as §2
# Streptococcus pneumoniae [25] = assay: Antibacterial activity against fluoroquinolone, dye-resistant Streptococcus pneumoniae by standardized agar doubling dilution method in presence of 50 uM sodium orthovanadate efflux pump inhibitor; type: functional; procedure, shortened: as §2
# Streptococcus pneumoniae [26] = assay: Antibacterial activity against fluoroquinolone, dye-resistant Streptococcus pneumoniae M45 overexpressing patA, patB by standardized agar doubling dilution method in presence of 20 ug/ml reserpine efflux pump inhibitor; type: functional; procedure, shortened: as §2
# Streptococcus pneumoniae [27] = assay: Antibacterial activity against wild type Streptococcus pneumoniae M4 NCTC 7465 type 1 by standardized agar doubling dilution method in presence of 50 uM sodium orthovanadate efflux pump inhibitor; type: functional
# Streptococcus pneumoniae [28] = assay: Antibacterial activity against fluoroquinolone, dye-resistant Streptococcus pneumoniae M50 overexpressing patA, patB by standardized agar doubling dilution method in presence of 20 ug/ml reserpine efflux pump inhibitor; type: functional; procedure, shortened: as §2
# Streptococcus pneumoniae [29] = assay: Antibacterial activity against fluoroquinolone, dye-resistant Streptococcus pneumoniae M50 overexpressing patA, patB by standardized agar doubling dilution method in presence of 50 uM sodium orthovanadate efflux pump inhibitor; type: functional; procedure, shortened: as §2
smiles,measurement,setting,value
O=C(O)c1cn(C2CC2)c2cc(N3CCNCC3)c(F)cc2c1=O [CIPROFLOXACIN],MIC,Streptococcus pneumoniae [1],8 µg/mL
same,MIC,Streptococcus pneumoniae [2],2 µg/mL
same,MIC,Streptococcus pneumoniae [3],64 µg/mL
same,MIC,Streptococcus pneumoniae [4],32 µg/mL
same,MIC,Streptococcus pneumoniae [5],32 µg/mL
same,MIC,Streptococcus pneumoniae [6],1 µg/mL
same,MIC,Streptococcus pneumoniae [7],16 µg/mL
same,MIC,Streptococcus pneumoniae [8],1 µg/mL
same,MIC,Streptococcus pneumoniae [9],4 µg/mL
same,MIC,Streptococcus pneumoniae [10],2 µg/mL
same,MIC,Streptococcus pneumoniae [11],1 µg/mL
same,MIC,Streptococcus pneumoniae [12],4 µg/mL
same,MIC,Streptococcus pneumoniae [13],8 µg/mL
same,MIC,Streptococcus pneumoniae [14],16 µg/mL
same,MIC,Streptococcus pneumoniae [15],1 µg/mL
same,MIC,Streptococcus pneumoniae [16],1 µg/mL
same,MIC,Streptococcus pneumoniae [17],2 µg/mL
same,MIC,Streptococcus pneumoniae [18],1 µg/mL
same,MIC,Streptococcus pneumoniae [19],1 µg/mL
same,MIC,Streptococcus pneumoniae [20],8 µg/mL
same,MIC,Streptococcus pneumoniae [21],8 µg/mL
same,MIC90,Streptococcus pneumoniae [22],16 µg/mL
same,MIC,Streptococcus pneumoniae [23],4 µg/mL
same,MIC90,Streptococcus pneumoniae [24],0.5 µg/mL
same,MIC90,Streptococcus pneumoniae [25],8 µg/mL
same,MIC,Streptococcus pneumoniae [26],1 µg/mL
same,MIC,Streptococcus pneumoniae [27],1 µg/mL
same,MIC,Streptococcus pneumoniae [28],32 µg/mL
same,MIC,Streptococcus pneumoniae [29],32 µg/mL
CC[n+]1c(-c2ccccc2)c2cc(N)ccc2c2ccc(N)cc21.[Br-] [HOMIDIUM BROMIDE],MIC,Streptococcus pneumoniae [1],2 µg/mL
same,MIC,Streptococcus pneumoniae [2],0.5 µg/mL
same,MIC,Streptococcus pneumoniae [3],4 µg/mL
same,MIC,Streptococcus pneumoniae [4],0.5 µg/mL
same,MIC,Streptococcus pneumoniae [5],2 µg/mL
same,MIC,Streptococcus pneumoniae [6],0.5 µg/mL
same,MIC,Streptococcus pneumoniae [7],1 µg/mL
same,MIC,Streptococcus pneumoniae [8],0.25 µg/mL
same,MIC,Streptococcus pneumoniae [9],0.5 µg/mL
same,MIC,Streptococcus pneumoniae [10],0.5 µg/mL
same,MIC,Streptococcus pneumoniae [11],0.5 µg/mL
same,MIC,Streptococcus pneumoniae [12],0.5 µg/mL
same,MIC,Streptococcus pneumoniae [13],0.5 µg/mL
same,MIC,Streptococcus pneumoniae [14],0.5 µg/mL
same,MIC,Streptococcus pneumoniae [15],0.5 µg/mL
same,MIC,Streptococcus pneumoniae [16],0.5 µg/mL
same,MIC,Streptococcus pneumoniae [17],0.5 µg/mL
same,MIC,Streptococcus pneumoniae [18],0.5 µg/mL
same,MIC,Streptococcus pneumoniae [19],0.5 µg/mL
same,MIC,Streptococcus pneumoniae [20],0.5 µg/mL
same,MIC,Streptococcus pneumoniae [21],0.5 µg/mL
same,MIC90,Streptococcus pneumoniae [22],8 µg/mL
same,MIC,Streptococcus pneumoniae [23],0.5 µg/mL
same,MIC,Streptococcus pneumoniae [24],1 µg/mL
same,MIC90,Streptococcus pneumoniae [24],1 µg/mL
same,MIC90,Streptococcus pneumoniae [25],1 µg/mL
same,MIC,Streptococcus pneumoniae [26],0.5 µg/mL
same,MIC,Streptococcus pneumoniae [27],0.3 µg/mL
same,MIC,Streptococcus pneumoniae [28],0.5 µg/mL
same,MIC,Streptococcus pneumoniae [29],1 µg/mL
